Compound activity as filed in PubChem BioAssay.
This is a sample that favours compounds with a hit; in the whole collection about 2.7% have one here.
IMP-1 inh: inhibitors of Pseudomonas aeruginosa IMP-1 metallo-beta-lactamase; purified IMP-1, nitrocefin hydrolysis, epi-absorbance fluorescence; inhibition, % at 5.6 µM; actives 0.45% (n = 290,000); AID 1556;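 active = inhibition above the mean plus 3 SD of all compounds in the same screening run, cut at about 4.5% in these data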
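System: purified IMP-1; amount: IMP-1 0.2 nM before substrate addition; compound: single dose, 5.6 µM; times: 25 °C, 15 min preincubation, 25 min reaction; signal: Epi-absorbance via hydrolysed-nitrocefin quenching of white-plate fluorescence, 480/530 nm, EDTA stop; benchmarks: DMSO with and without IMP-1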
Fh CTSL1 inh: counter-screen for PFM18AAP inhibitors: inhibitors of F. hepatica cathepsin L1 | recombinant F. hepatica cathepsin L1, Z-Leu-Arg-MCA fluorescence | inhibition, % at 5.96 µM | actives 0.49% (n = 300,000);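 active = inhibition above the mean of all tested compounds plus 3 SD, set per screening campaign, cut at about 17% in these data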
VIM-2 inhibitor: blocks Pseudomonas aeruginosa VIM-2 metallo-beta-lactamase; purified VIM-2, nitrocefin hydrolysis, epi-absorbance fluorescence; inhibition, % at 5.6 µM; actives 0.89% (n = 290,000); AID 1527;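 active = inhibition above the mean of all tested compounds plus 3 SD, cutoff set per screening run, cut at about 7.5% in these data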;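 note: red hydrolysis product quenches plate fluorescence so inhibitors raise well fluorescence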
M18AAP inhibitor: PfM18AAP enzyme inhibition; recombinant PfM18AAP, H-Glu-NHMec fluorogenic cleavage; inhibition, % at 7.35 µM; actives 1.2% (n = 290,000);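 active = inhibition above the campaign mean inhibition over all tested compounds plus 3 SD, cut at about 28% in these data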
Each line names hits and unclear results; the compound was inactive in the other large screens.

CCOc1cccc(C(=O)N/N=C/c2coc3ccccc3c2=O)c1	IMP-1 inh 5.5
Cc1cccc(NC2SC(=O)N(c3ccccc3)C2=O)c1 (stereo not given)	none
Cc1nc(Nc2ccc(O)cc2)c2c3c(sc2n1)CCCC3	VIM-2 inhibitor 8.4
C=CCOc1ccc(C2C(C(=O)c3ccco3)=C(O)C(=O)N2c2nnc(C)s2)cc1 (stereo not given)	IMP-1 inh 5.2
Oc1c(Br)cc(Br)cc1CNc1ccccn1	none
CCCCN1C(=O)/C(=C2\SC(N3CCOCC3)=NC2=O)c2ccccc21	none
CCCCN(NC(C)=O)c1nc(Cl)nc(NC(C)C)n1	none
O=C(CCc1ccccc1)NCCc1ccc(F)cc1	none
Cc1cc(C)nc(N(C#N)CN2C(=O)c3ccccc3S2(=O)=O)n1	IMP-1 inh 8.8
COc1ccc2ccccc2c1/C=N/N1C(=O)CSC1=S	IMP-1 inh 22, M18AAP inhibitor 30
CCc1nnc(NC(=O)CC23CC4CC(CC(Br)(C4)C2)C3)s1	none
CCOC(=O)c1c(CN(C)C)n(C)c2c(O)c(N=NC(N)=O)c3ccc(Br)cc3c12	Fh CTSL1 inh 20.4
CCOC(=O)c1ccc(-c2ccc3c(=O)c4ccccc4n(C)c3c2)cc1F	none
S=c1[nH]nc(CCc2ccccc2)n1-c1ccccc1	none
Cc1nc(N2CCN(Cc3nc4ccccc4[nH]3)CC2)c2oc3ccccc3c2n1	VIM-2 inhibitor 12
Cn1c(=O)c2cc(S(=O)(=O)NC(Cc3ccccc3)C(=O)NCc3ccco3)ccc2n(C)c1=O (stereo not given)	Fh CTSL1 inh 31
Cc1cc(OCC(=O)NC2CCN(Cc3ccccc3)CC2)c2c(C)cc(=O)oc2c1	VIM-2 inhibitor 9.3
O=[N+]([O-])c1ccc(NCCCNS(=O)(=O)c2ccccc2)cc1	none
CC1=NN(C(=O)c2ccc(C)o2)C(O)(c2ccccc2)C1 (stereo not given)	IMP-1 inh 46
COc1cccc(-c2nc(CS(=O)(=O)CC(=O)NCCCN3CCc4ccccc4C3)c(C)o2)c1	none
Cc1ccc(CC2C(=O)N(c3cc(Cl)ccn3)C(=O)C2C)cc1 (stereo not given)	IMP-1 inh 13
COc1cc(N)c(C(=O)c2nccc3cc(OC)c(OC)cc23)cc1OC	none
C#CCONC(=O)c1cc(OCC(F)(F)F)ccc1OCC(F)(F)F	none
COc1ccccc1/C=C/C=C1\Oc2c(ccc(O)c2CN(C)C)C1=O	IMP-1 inh 9.1
COc1ccccc1-c1ccc(/C=C2/C=C(C)OC2=O)o1	none
CN(C(=O)c1cc2c(=O)n3ccccc3nc2n1C)C1CCCCC1	Fh CTSL1 inh 18.0
COc1ccc(-c2n[nH]c(=S)n2Cc2ccccc2)cc1	VIM-2 inhibitor 9.2
CCc1cc(=O)oc2c3c(cc(OCC(=O)NCc4cccnc4)c12)OC(C)(C)CC3	none
Cc1cc(NC(=O)C23CC4CC(CC(C4)C2)C3)n[nH]1	Fh CTSL1 inh 20
Cc1ccc(C(=O)N2CCN(c3ccc(NC(=O)c4cc(C)cc(C)c4)cc3)CC2)cc1	none (no result: Fh CTSL1 inh)
O=C(CSc1nnc(NC(=O)c2cccc(F)c2)s1)NC1CCCC1	VIM-2 inhibitor 11.3
C[C@H]1c2cccc(O)c2C(O)=C2C(=O)C3(O)C(O)=C(C(N)=O)C(=O)[C@@H](N(C)C)[C@@H]3[C@@H](O)[C@@H]21 (stereo not given in full)	none (no result: IMP-1 inh, VIM-2 inhibitor, M18AAP inhibitor)
Cc1nc2ccc(Br)cc2c(=O)n1Cc1cccs1	none (no result: IMP-1 inh, VIM-2 inhibitor, M18AAP inhibitor)
Cc1ccc2c(c1)-c1c(cnn1CC(=O)N(Cc1ccco1)C1CCCCC1)CO2	Fh CTSL1 inh 29.0
COc1ccc(NC(=O)CSc2nc(-c3ccncc3)nn2CC(=O)N2CCCC2)cc1	none
CCOc1ccc(Br)cc1S(=O)(=O)Nc1ccc(Cl)c(S(=O)(=O)N(C)C)c1	none
CC1Cc2ccccc2N1C(=O)c1cnc2n(c1=O)CCS2 (stereo not given)	Fh CTSL1 inh 66.2
CCOC(=O)c1cc(-c2ccc(/C=C3/C(=O)N(c4ccc(C(=O)O)cc4)N=C3C)o2)ccc1Cl	none
COc1ccc(C(=O)Nc2ccc(N3CCN(C(C)=O)CC3)cc2)cc1[N+](=O)[O-]	none
CCc1nc(N2CCN(CC(=O)NCC3CCCO3)CC2)c(C#N)c2c1COC(C)(C)C2 (stereo not given)	none
Cc1ccc(NC(=O)CCc2c[nH]c3ccccc23)nc1	none
CCOc1ccc(C(=O)Nc2ccc(N3CCN(C)CC3)cc2)cc1	VIM-2 inhibitor 10.7
Cn1nnnc1SCc1cccc(CSc2nnnn2C)n1	IMP-1 inh 5.3
CCC(NC(=O)COc1cc2c(c3oc(=O)c(C)c(C)c13)CCC(C)(C)O2)C(=O)O (stereo not given)	VIM-2 inhibitor 11.2
OCCN1CCN(c2nc(-c3ccccc3)c3cc(Br)ccc3n2)CC1	VIM-2 inhibitor 8.0
